# Assay results: ChEMBL document CHEMBL5058577, “EUbOPEN Chemogenomics Library 2 (Multiplex)” (2022)
# Tested on: HEK-293T
# Experiment: Multiplex assay against HEK293T
# Format: toxicity, cell-based
# Conditions: human
# Outline: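 Imaging took place on a CQ1 microscope at 37°C and 5% CO2 once compound had been added to live cells stained at seeding with Hoechst33342, BioTracker Green Microtubule Cytoskeleton Dye, MitoTracker Red and Annexin V Alexa Fluor 680. CellPathfinder machine-learning gating classed cells as Hoechst high-intensity objects or normal cells, classed normal cells as having healthy, pyknosed or fragmented nuclei, and classed pyknosed cells as mitotic or apoptotic. Tubulin, mitochondrial-mass and membrane-permeability phenotypes are per cents of the healthy-nucleus cells.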
# [1] = 12 h, 1 µM, compound concentration 1 uM, replicate 1
# [2] = 12 h, 1 µM, compound concentration 1 uM, replicate 2
# [3] = 12 h, 10 µM, compound concentration 10 uM, replicate 1
# [4] = 12 h, 10 µM, compound concentration 10 uM, replicate 2
# [5] = 24 h, 1 µM, compound concentration 1 uM, replicate 1
# [6] = 24 h, 1 µM, compound concentration 1 uM, replicate 2
# [7] = 24 h, 10 µM, compound concentration 10 uM, replicate 1
# [8] = 24 h, 10 µM, compound concentration 10 uM, replicate 2
# [9] = 48 h, 1 µM, compound concentration 1 uM, replicate 1
# [10] = 48 h, 1 µM, compound concentration 1 uM, replicate 2
# [11] = 48 h, 10 µM, compound concentration 10 uM, replicate 1
# [12] = 48 h, 10 µM, compound concentration 10 uM, replicate 2
smiles,measurement,setting,value
CC(C)(C)c1ccc(S(=O)(=O)Nc2ccc(Cl)cc2C(=O)c2cc[n+]([O-])cc2)cc1 [VERCIRNON],Population Apoptotic (%),[1],32%
same,Population Fragmented Nuclei (%),[1],10%
same,Population Healthy Nuclei (%),[1],77%
same,Population Hoechst High Intensity Objects (%),[1],7%
same,Population Membrane Permeable-Phenotype (%),[1],0%
same,Population Mitochondria Different-Phenotype (%),[1],33%
same,Population Mitotic Cells (%),[1],68%
same,Population Normal (%),[1],92%
same,Population Pyknosed Nuclei (%),[1],12%
same,Population Tubulin-Different-Phenotype (%),[1],21%
same,Total Cell Count,[1],428
same,Population Apoptotic (%),[2],52%
same,Population Fragmented Nuclei (%),[2],5%
same,Population Healthy Nuclei (%),[2],84%
same,Population Mitochondria Different-Phenotype (%),[2],51%
same,Population Mitotic Cells (%),[2],47%
same,Population Pyknosed Nuclei (%),[2],10%
same,Population Tubulin-Different-Phenotype (%),[2],22%
same,Total Cell Count,[2],424
same,Population Apoptotic (%),[3],30%
same,Population Fragmented Nuclei (%),[3],6%
same,Population Healthy Nuclei (%),[3],83%
same,Population Hoechst High Intensity Objects (%),[3],6%
same,Population Membrane Permeable-Phenotype (%),[3],0%
same,Population Mitochondria Different-Phenotype (%),[3],35%
same,Population Mitotic Cells (%),[3],69%
same,Population Normal (%),[3],93%
same,Population Pyknosed Nuclei (%),[3],10%
same,Population Tubulin-Different-Phenotype (%),[3],37%
same,Total Cell Count,[3],451
same,Population Apoptotic (%),[4],39%
same,Population Fragmented Nuclei (%),[4],4%
same,Population Healthy Nuclei (%),[4],82%
same,Population Hoechst High Intensity Objects (%),[4],5%
same,Population Membrane Permeable-Phenotype (%),[4],1%
same,Population Mitochondria Different-Phenotype (%),[4],51%
same,Population Mitotic Cells (%),[4],60%
same,Population Normal (%),[4],94%
same,Population Pyknosed Nuclei (%),[4],13%
same,Population Tubulin-Different-Phenotype (%),[4],27%
same,Total Cell Count,[4],344
same,Population Apoptotic (%),[5],41%
same,Population Fragmented Nuclei (%),[5],8%
same,Population Healthy Nuclei (%),[5],81%
same,Population Hoechst High Intensity Objects (%),[5],6%
same,Population Membrane Permeable-Phenotype (%),[5],0%
same,Population Mitochondria Different-Phenotype (%),[5],21%
same,Population Mitotic Cells (%),[5],58%
same,Population Normal (%),[5],93%
same,Population Pyknosed Nuclei (%),[5],9%
same,Population Tubulin-Different-Phenotype (%),[5],15%
same,Total Cell Count,[5],522
same,Population Apoptotic (%),[6],28%
same,Population Hoechst High Intensity Objects (%),[6],5%
same,Population Mitochondria Different-Phenotype (%),[6],32%
same,Population Mitotic Cells (%),[6],71%
same,Population Normal (%),[6],94%
same,Population Tubulin-Different-Phenotype (%),[6],16%
same,Total Cell Count,[6],521
same,Population Apoptotic (%),[7],22%
same,Population Fragmented Nuclei (%),[7],10%
same,Population Healthy Nuclei (%),[7],77%
same,Population Hoechst High Intensity Objects (%),[7],3%
same,Population Membrane Permeable-Phenotype (%),[7],1%
same,Population Mitochondria Different-Phenotype (%),[7],15%
same,Population Mitotic Cells (%),[7],77%
same,Population Normal (%),[7],96%
same,Population Pyknosed Nuclei (%),[7],12%
same,Population Tubulin-Different-Phenotype (%),[7],20%
same,Total Cell Count,[7],594
same,Population Apoptotic (%),[8],28%
same,Population Fragmented Nuclei (%),[8],7%
same,Population Healthy Nuclei (%),[8],82%
same,Population Hoechst High Intensity Objects (%),[8],5%
same,Population Membrane Permeable-Phenotype (%),[8],0%
same,Population Mitochondria Different-Phenotype (%),[8],31%
same,Population Mitotic Cells (%),[8],71%
same,Population Normal (%),[8],94%
same,Population Pyknosed Nuclei (%),[8],9%
same,Population Tubulin-Different-Phenotype (%),[8],23%
same,Total Cell Count,[8],437
same,Population Apoptotic (%),[9],28%
same,Population Fragmented Nuclei (%),[9],16%
same,Population Healthy Nuclei (%),[9],76%
same,Population Hoechst High Intensity Objects (%),[9],2%
same,Population Membrane Permeable-Phenotype (%),[9],0%
same,Population Mitochondria Different-Phenotype (%),[9],16%
same,Population Mitotic Cells (%),[9],71%
same,Population Normal (%),[9],97%
same,Population Pyknosed Nuclei (%),[9],7%
same,Population Tubulin-Different-Phenotype (%),[9],13%
same,Total Cell Count,[9],834
same,Population Apoptotic (%),[10],32%
same,Population Fragmented Nuclei (%),[10],14%
same,Population Healthy Nuclei (%),[10],81%
same,Population Membrane Permeable-Phenotype (%),[10],2%
same,Population Mitochondria Different-Phenotype (%),[10],14%
same,Population Mitotic Cells (%),[10],67%
same,Population Pyknosed Nuclei (%),[10],4%
same,Population Tubulin-Different-Phenotype (%),[10],12%
same,Total Cell Count,[10],877
same,Population Apoptotic (%),[11],21%
same,Population Fragmented Nuclei (%),[11],13%
same,Population Healthy Nuclei (%),[11],81%
same,Population Hoechst High Intensity Objects (%),[11],3%
same,Population Membrane Permeable-Phenotype (%),[11],2%
same,Population Mitochondria Different-Phenotype (%),[11],12%
same,Population Mitotic Cells (%),[11],78%
same,Population Normal (%),[11],96%
same,Population Pyknosed Nuclei (%),[11],5%
same,Population Tubulin-Different-Phenotype (%),[11],14%
same,Total Cell Count,[11],929
same,Population Apoptotic (%),[12],25%
same,Population Fragmented Nuclei (%),[12],12%
same,Population Healthy Nuclei (%),[12],80%
same,Population Hoechst High Intensity Objects (%),[12],2%
same,Population Membrane Permeable-Phenotype (%),[12],1%
same,Population Mitochondria Different-Phenotype (%),[12],18%
same,Population Mitotic Cells (%),[12],75%
same,Population Normal (%),[12],97%
same,Population Pyknosed Nuclei (%),[12],7%
same,Population Tubulin-Different-Phenotype (%),[12],15%
same,Total Cell Count,[12],586
C[C@@H]1C[C@H]2[C@@H]3CCC4=CC(=O)C=C[C@]4(C)[C@@]3(F)[C@@H](O)C[C@]2(C)[C@@]1(O)C(=O)CO [DEXAMETHASONE],Population Apoptotic (%),[1],37%
same,Population Fragmented Nuclei (%),[1],8%
same,Population Healthy Nuclei (%),[1],78%
same,Population Hoechst High Intensity Objects (%),[1],2%
same,Population Membrane Permeable-Phenotype (%),[1],1%
same,Population Mitochondria Different-Phenotype (%),[1],45%
same,Population Mitotic Cells (%),[1],62%
same,Population Normal (%),[1],97%
same,Population Pyknosed Nuclei (%),[1],12%
same,Population Tubulin-Different-Phenotype (%),[1],24%
same,Total Cell Count,[1],420
same,Population Apoptotic (%),[2],53%
same,Population Fragmented Nuclei (%),[2],7%
same,Population Healthy Nuclei (%),[2],80%
same,Population Hoechst High Intensity Objects (%),[2],8%
same,Population Membrane Permeable-Phenotype (%),[2],0%
same,Population Mitochondria Different-Phenotype (%),[2],62%
same,Population Mitotic Cells (%),[2],46%
same,Population Normal (%),[2],91%
same,Population Tubulin-Different-Phenotype (%),[2],26%
same,Total Cell Count,[2],372
same,Population Apoptotic (%),[3],37%
same,Population Fragmented Nuclei (%),[3],7%
same,Population Healthy Nuclei (%),[3],79%
same,Population Hoechst High Intensity Objects (%),[3],6%
same,Population Membrane Permeable-Phenotype (%),[3],0%
same,Population Mitochondria Different-Phenotype (%),[3],44%
same,Population Mitotic Cells (%),[3],62%
same,Population Normal (%),[3],93%
same,Population Pyknosed Nuclei (%),[3],13%
same,Population Tubulin-Different-Phenotype (%),[3],33%
same,Total Cell Count,[3],374
same,Population Apoptotic (%),[4],44%
same,Population Fragmented Nuclei (%),[4],5%
same,Population Healthy Nuclei (%),[4],81%
same,Population Hoechst High Intensity Objects (%),[4],14%
same,Population Mitochondria Different-Phenotype (%),[4],69%
same,Population Mitotic Cells (%),[4],55%
same,Population Normal (%),[4],85%
same,Population Tubulin-Different-Phenotype (%),[4],39%
same,Total Cell Count,[4],436
same,Population Apoptotic (%),[5],31%
same,Population Fragmented Nuclei (%),[5],9%
same,Population Healthy Nuclei (%),[5],78%
same,Population Hoechst High Intensity Objects (%),[5],4%
same,Population Membrane Permeable-Phenotype (%),[5],0%
same,Population Mitochondria Different-Phenotype (%),[5],30%
same,Population Mitotic Cells (%),[5],68%
same,Population Normal (%),[5],95%
same,Population Pyknosed Nuclei (%),[5],12%
same,Population Tubulin-Different-Phenotype (%),[5],17%
same,Total Cell Count,[5],569
same,Population Apoptotic (%),[6],42%
same,Population Fragmented Nuclei (%),[6],12%
same,Population Healthy Nuclei (%),[6],79%
same,Population Hoechst High Intensity Objects (%),[6],7%
same,Population Mitochondria Different-Phenotype (%),[6],45%
same,Population Mitotic Cells (%),[6],57%
same,Population Normal (%),[6],92%
same,Population Pyknosed Nuclei (%),[6],8%
same,Total Cell Count,[6],499
same,Population Apoptotic (%),[7],36%
same,Population Fragmented Nuclei (%),[7],8%
same,Population Healthy Nuclei (%),[7],74%
same,Population Hoechst High Intensity Objects (%),[7],6%
same,Population Membrane Permeable-Phenotype (%),[7],0%
same,Population Mitochondria Different-Phenotype (%),[7],30%
same,Population Mitotic Cells (%),[7],63%
same,Population Normal (%),[7],93%
same,Population Pyknosed Nuclei (%),[7],16%
same,Population Tubulin-Different-Phenotype (%),[7],29%
same,Total Cell Count,[7],453
same,Population Apoptotic (%),[8],44%
same,Population Fragmented Nuclei (%),[8],9%
same,Population Healthy Nuclei (%),[8],79%
same,Population Hoechst High Intensity Objects (%),[8],15%
same,Population Mitochondria Different-Phenotype (%),[8],43%
same,Population Mitotic Cells (%),[8],56%
same,Population Normal (%),[8],84%
same,Population Pyknosed Nuclei (%),[8],11%
same,Population Tubulin-Different-Phenotype (%),[8],22%
same,Total Cell Count,[8],513
same,Population Apoptotic (%),[9],30%
same,Population Fragmented Nuclei (%),[9],15%
same,Population Healthy Nuclei (%),[9],77%
same,Population Hoechst High Intensity Objects (%),[9],1%
same,Population Membrane Permeable-Phenotype (%),[9],1%
same,Population Mitochondria Different-Phenotype (%),[9],18%
same,Population Mitotic Cells (%),[9],69%
same,Population Normal (%),[9],98%
same,Population Pyknosed Nuclei (%),[9],7%
same,Population Tubulin-Different-Phenotype (%),[9],12%
same,Total Cell Count,[9],915
same,Population Apoptotic (%),[10],27%
same,Population Healthy Nuclei (%),[10],78%
same,Population Hoechst High Intensity Objects (%),[10],3%
same,Population Membrane Permeable-Phenotype (%),[10],0%
same,Population Mitochondria Different-Phenotype (%),[10],27%
same,Population Mitotic Cells (%),[10],72%
same,Population Normal (%),[10],96%
same,Population Pyknosed Nuclei (%),[10],6%
same,Population Tubulin-Different-Phenotype (%),[10],15%
same,Total Cell Count,[10],685
same,Population Apoptotic (%),[11],25%
same,Population Fragmented Nuclei (%),[11],15%
same,Population Healthy Nuclei (%),[11],76%
same,Population Hoechst High Intensity Objects (%),[11],3%
same,Population Membrane Permeable-Phenotype (%),[11],0%
same,Population Mitochondria Different-Phenotype (%),[11],18%
same,Population Mitotic Cells (%),[11],75%
same,Population Normal (%),[11],96%
same,Population Pyknosed Nuclei (%),[11],7%
same,Population Tubulin-Different-Phenotype (%),[11],14%
same,Total Cell Count,[11],760
same,Population Apoptotic (%),[12],50%
same,Population Fragmented Nuclei (%),[12],16%
same,Population Hoechst High Intensity Objects (%),[12],6%
same,Population Mitochondria Different-Phenotype (%),[12],28%
same,Population Mitotic Cells (%),[12],49%
same,Population Normal (%),[12],93%
same,Population Tubulin-Different-Phenotype (%),[12],19%
same,Total Cell Count,[12],756
